The half-life is the time in which the quantity being followed falls by half. A word on the EC50: it is the concentration at which the effect is half-maximal. By solubility is commonly meant the dissolved amount per volume that the medium holds. As a reminder, the CC50 is the concentration giving 50% cytotoxicity.

Results on eleven compounds are retold here after ChEMBL document CHEMBL1131079, “Synthesis and evaluation of 2-amino-9-(3-hydroxymethyl-4-alkoxycarbonyloxybut-1-yl)purines as potential prodrugs of penciclovir” (J Med Chem, 1998).

Converted amounts (≈) assume the structure as drawn. Where only a bound is given, the exact number is not on record here.

The nature of series [1]: Half-life by the HPLC using a C18 reversed-phase column at pH 1.2 (HC/NaCl buffer) and 37 degree C. In kind it is ADME. The conditions noted are these: HCl/NaCl buffer. In outline: (§1)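 Compound at 125 μM final (from 2.5 mM stock) incubated at 37 °C in HCl/NaCl buffer pH 1.2 or sodium phosphate buffer pH 6.0, 7.4 or 8.0. Aliquots taken at intervals were diluted into 0.1 M phosphate pH 7.0 and run isocratically on a C18 column with 0.1% phosphoric acid/MeCN eluents. Half-life calculated from remaining parent concentration.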

Series [2] can be described thus: Half-life by the HPLC using a C18 reversed-phase column at pH 8..0(sodium phosphate buffer) and 37 degree C. The format is ADME. In short, it runs like this: as §1
The next series deals with Human alphaherpesvirus 1. The series is described as follows: Compound was tested for in vitro antiviral activity against herpes viruses of type 1 (HSV-1,KOS strain) (concentration required to reduce the OD value by 50% of the virus infected control). In kind it is functional, organism-based. In outline: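 Dye-uptake assay. Vero cells (10⁵ cells/mL) in EMEM with 5% FBS were infected with HSV-1 KOS at 100 PFU/well. After 1 h adsorption, serial 3-fold compound dilutions from 125 μM were added in quadruplicate. After 48 h at 37 °C, neutral red uptake was eluted and read at 550 nm. EC50 derived by quantal probit analysis against virus and cell controls.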

Series [3] in a line: Half-life by the HPLC using a C18 reversed-phase column at pH 7.4(sodium phosphate buffer) and 37 degree C. In kind it is ADME. In short, it runs like this:
as §1

Series [4] can be described thus: Solubility at 20 degree C was determined by the comparison of th UV absorbance of the saturated solution of each compound at 290 nm with that of the standard curve.
The species entered for the next series is Mus musculus. In words: The total amount of penciclovir recovered in the urine over a 48-h period was determined by HPLC using a C18 reversed-phase column in mouse. In kind it is ADME, organism-based. The note with it: in vivo. In outline:
(§2)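 Urine collected 48 h in metabolic cages over sodium azide, then filtered. Penciclovir quantified by C18 HPLC with a three-step phosphoric acid/MeCN gradient, UV 248 nm. Result expressed as total urinary penciclovir, % of dose.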

For the next series, the system named is Vero. In words: Compound was tested for cytotoxicity in Vero cells (concentration required to reduce the OD value by 50% of the control). In kind it is functional. The conditions noted are these: Chlorocebus sabaeus. In outline: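 Vero cells (ATCC) seeded at 5 × 10³ cells/well and grown 24 h in EMEM, then exposed to a range of compound concentrations for 3 days at 37 °C, 5% CO₂. MTT added for a further 4 h, formazan dissolved in DMSO, OD read at 540 nm. CC50 is the concentration giving 50% OD reduction versus control. Quadruplicate wells, experiment repeated twice.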

A further series is filed under the species Rattus norvegicus. In words: The total amount of penciclovir recovered in the urine over a 48-h period was determined by HPLC using a C18 reversed-phase column in rat. The format is ADME, organism-based. The note with it: in vivo. In short, it runs like this: as §2
Series [5] is described as follows: Half-life by the HPLC using a C18 reversed-phase column at pH 6.0 (sodium phosphate buffer) and 37 degree C. In kind it is ADME. In outline:
as §1

On to `CC(C)CCOC(=O)OCC(CO)CCn1cnc2cnc(N)nc21` (configuration not stated), for which the half-life in series [1] was 24 days; in series [2], 6 days; in series [3], 11 days; in series [5] it was 65 days. The half-maximal effective concentration (EC50) in the series on Human alphaherpesvirus 1 was greater than 125 µM. In [4], the solubility at 0.29 µM is 5.6 mg/mL (≈ 15.9 mM). In addition, the “Urinary penciclovir recovery over 48 h (% of dose)” value in the series listed under Mus musculus came out at 51%. In addition, the CC50 with Vero worked out at 357 µM. For the same compound, the “urinary penciclovir recovery, % of dose” value in the series listed under Rattus norvegicus is reported as 40%.
As to `CCCOC(=O)OCC(CO)CCn1cnc2cnc(N)nc21` (configuration not stated), the half-life in series [1] is 29 days; in series [2] it was 4 days; in [3] it was 10 days; in [5] it was 89 days. In the series on Human alphaherpesvirus 1, this compound yielded an EC50 greater than 125 µM. Further, the concentration in solution in series [4] (solubility at 0.29 µM) came to 68 mg/mL (≈ 210 mM). The “Urinary penciclovir recovery over 48 h (% of dose)” value in the series filed under Mus musculus is listed as 51%. In the series with Vero, the CC50 was greater than 500 µM. In the series filed under Rattus norvegicus, the “urinary penciclovir recovery, % of dose” value stood at 34%.
As to `CC(C)OC(=O)OCC(CO)CCn1cnc2cnc(N)nc21` (configuration not stated), the half-life was 88 days in [1], 26 days in series [2], 61 days in series [3] and greater than 200 days in series [5]. Also, in the series on Human alphaherpesvirus 1, the half-maximal effective concentration (EC50) is greater than 125 µM. Moreover, the solubility at 0.29 µM in [4] worked out at 139 mg/mL (≈ 429 mM). The “Urinary penciclovir recovery over 48 h (% of dose)” value in the series listed under Mus musculus was found to be 53%. The compound further came in with a CC50 in the series with Vero greater than 500 µM. Moreover, the “urinary penciclovir recovery, % of dose” value in the series filed under Rattus norvegicus turned out to be 40%.
Regarding `CCCCCOC(=O)OCC(CO)CCn1cnc2cnc(N)nc21` (configuration not stated), the half-life is 25 days in [1], 5 days in series [2], 7 days in [3] and 17 days in series [5]. Besides, the EC50 with Human alphaherpesvirus 1 was greater than 125 µM. Besides, in series [4], the solubility at 0.29 µM came out at 4.2 mg/mL (≈ 12 mM). Moreover, the “Urinary penciclovir recovery over 48 h (% of dose)” value in the series listed under Mus musculus is on record as 47%. For the same compound, the CC50 with Vero was greater than 500 µM. Moreover, the “urinary penciclovir recovery, % of dose” value in the series filed under Rattus norvegicus is given as 38%.
`Nc1ncc2ncn(CCC3COC(=O)OC3)c2n1`: the half-life in series [2] was 0.07 days; in [3], 0.12 days; in series [5], 2.6 days. Further, the EC50 in the series on Human alphaherpesvirus 1 is greater than 125 µM. Also, the “Urinary penciclovir recovery over 48 h (% of dose)” value in the series filed under Mus musculus came out at 27%. The compound further returned a CC50 in the series with Vero greater than 500 µM. The “urinary penciclovir recovery, % of dose” value in the series listed under Rattus norvegicus was 15%.
On to `CCCCOC(=O)OCC(CO)CCn1cnc2cnc(N)nc21` (configuration not stated), for which the half-life in [1] is 29 days; in series [2], 5 days; in series [3], 11 days; in series [5], 74 days. The same compound registered a concentration for a half-maximal effect (EC50) in the series on Human alphaherpesvirus 1 greater than 125 µM. Moreover, the solubility at 0.29 µM in [4] was 15 mg/mL (≈ 44.5 mM). In addition, in the series filed under Mus musculus, the “Urinary penciclovir recovery over 48 h (% of dose)” value is on record as 38%. In the series on Vero, this compound returned a CC50 greater than 500 µM. The “urinary penciclovir recovery, % of dose” value in the series filed under Rattus norvegicus was determined as 41%.
On to `CCOC(=O)OCC(CO)CCn1cnc2cnc(N)nc21` (configuration not stated), for which the half-life is 35 days in series [1], 3 days in series [2], 7 days in series [3] and 112 days in series [5]. In the series with Human alphaherpesvirus 1, the concentration giving a half-maximal response (EC50) is greater than 125 µM. The same compound returned a solubility at 0.29 µM in [4] of 20 mg/mL (≈ 64.7 mM). For the same compound, the “Urinary penciclovir recovery over 48 h (% of dose)” value in the series listed under Mus musculus was 50%. In the series with Vero, this compound displayed a CC50 greater than 500 µM. For the same compound, in the series listed under Rattus norvegicus, the “urinary penciclovir recovery, % of dose” value is on record as 40%.
On to `CC(C)COC(=O)OCC(CO)CCn1cnc2cnc(N)nc21` (configuration not stated), for which the half-life in series [1] was 28 days; in series [2] it was 8 days; in series [3], 17 days; in series [5], 87 days. In the series with Human alphaherpesvirus 1, this compound had an EC50 greater than 125 µM. In [4], this compound registered a solubility at 0.29 µM of 1.5 mg/mL (≈ 4.45 mM). Further, in the series filed under Mus musculus, the “Urinary penciclovir recovery over 48 h (% of dose)” value worked out at 38%. For the same compound, in the series on Vero, the 50% cytotoxic concentration (CC50) was greater than 500 µM. In the series listed under Rattus norvegicus, the “urinary penciclovir recovery, % of dose” value is 37%.
`COC(=O)OCC(CO)CCn1cnc2cnc(N)nc21` (configuration not stated): the half-life in [1] was 23 days; in [2], 0.5 days; in series [3], 1 days; in series [5] it was 18 days. In addition, the EC50 in the series with Human alphaherpesvirus 1 was greater than 125 µM. For the same compound, in series [4], the solubility at 0.29 µM was determined as 14.1 mg/mL (≈ 47.7 mM). Moreover, the “Urinary penciclovir recovery over 48 h (% of dose)” value in the series listed under Mus musculus worked out at 45%. This compound returned a CC50 in the series with Vero greater than 500 µM. In the series listed under Rattus norvegicus, the “urinary penciclovir recovery, % of dose” value was 39%.
In the series with Human alphaherpesvirus 1, `CC(=O)OCC(CCn1cnc2cnc(N)nc21)COC(C)=O` [FAMCICLOVIR] registered an EC50 greater than 125 µM. Moreover, the “Urinary penciclovir recovery over 48 h (% of dose)” value in the series listed under Mus musculus is 48%. Moreover, the CC50 in the series on Vero is greater than 500 µM. Further, in the series listed under Rattus norvegicus, the “urinary penciclovir recovery, % of dose” value is listed as 40%.
Compound `Nc1nc2c(ncn2CCC(CO)CO)c(=O)[nH]1` [PENCICLOVIR] showed an EC50 with Human alphaherpesvirus 1 of 8.65 µM. For the same compound, in the series filed under Mus musculus, the “Urinary penciclovir recovery over 48 h (% of dose)” value was 3%. Further, the CC50 in the series on Vero is greater than 500 µM. In the series listed under Rattus norvegicus, the “urinary penciclovir recovery, % of dose” value was found to be 9%.
